B1: tRNA (parent)
chain: GUUCCGUUGGCGUAAUGGUAACGCGUCUCCCUCCUAAGGAGAAGACUGCGGGUUCGAGUCCCGUACGGAACG

Variants at the floor of the assay were thinned out.

Variants of B1 are the subject of this data set. Description: yeast fitness relative to wild type (ratio to wild type); higher = fitter; tRNA-Arg(CCU), competitive growth, 37 C, YPD. The method in brief: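 For this measurement, the tRNA-Arg(CCU) gene was varied by chemical synthesis at a 3% per-site mutation rate across 69 sites, and each variant was placed at the native genomic locus in Saccharomyces cerevisiae. The pooled strains went through a 24-hour competition in YPD at 37°C in six parallel replicates, with amplicons from start and end populations read by 100-nucleotide paired-end sequencing. Darwinian fitness relative to wild type followed from the change in each genotype's frequency. Genotypes needed ≥ 100 starting reads, and estimates < 0.5 were set to 0.5.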
As to GUUCCGUUGACGUAAAGGUAACGCGUCUCCAUCCUAAGGAGGGGACUGCGGGUUCGAGUCCCGUACGCAACG, the yeast fitness was not above 0.5.
With GUUCCGUUGACGUAAUGGUAACGCGUCUCCCUCCUAAGGAGAAGACUGCGGGUUCGAGUCCCAUACGGAACG the figure was 0.698; with GUUCCGUUGACGUAAUGGUAACGCGUCUCCCUCCUAAGGAGAACACUGCGGGUUCGAGUCCCGUACGGAACG, 0.79; with GUUCCGUUGACGUAAUGGUAACGCGUCUCCCUCCUAAGGAGAAAACUGCGGGUUCGAGUCCCGUACGGAACG, 0.786.
In the case of GUUCCGUUGACGUAAUGGUAACGCAUCUCCCUCCUAAGGAGAAGACCGCGGGUUCGAGUCCCGUACGGAACG it was not above 0.5.
In the case of GUUCCGUUGACGUAAUGGCAACGCGUCUCCCUCCUGAGGAGAAGACUAGGGGUUCGAGUCCCGUACGGAACG it was not above 0.5; in that of GUUCCGUUGACGUAAGGGUAACGCGUCUCCCUCCUAAGGAGAAGACUGCGGGUUCGAGUCCCGUACGGAACG, 0.611; in that of GUUCCGUUGACGUAAAGGUAACGCGUCUCCCCCCUAAGGAGAAGACUGCGGGUUCGAGUCCCGUGCGGAACG, not above 0.5.
Take GUUCCGUUGACGUAAUGGUAACGCGUCUCCCUCCUAAGGAGAAGACUGCGAGUUCGAGUCCCGUACGGAACG: the yeast fitness was found to be 0.691.
Regarding GUUCCGUUGACGUAAAGGUAACGCGUCUCCCUCCUAAGGAGAAGACUGCGGGUUCGAGUCCCGUCCGGAACG, the yeast fitness was not above 0.5.
With GUUCCGUUGACGUAAAAGUAACGCGUCUCCCACCUAAGGAGUAGACUCCGGGUUCGAGUCCCGUACGGAACG the figure was not above 0.5; with GUUCCGUUGACGUAAUGGUAACGCGUCUCCCUCCUAAGGAAAAGACUGCGGGUUCGAGUCCCGUACGGAACG, 0.661.
In the case of GUUCCGUUGACGUAAUGGUAACGCGUCUCCCUCCUAAGGACAAGACUGCGGGUUCGAGUCCCGUACGGAACG it was 0.717; in that of GUUCCGUUGACGUAAAGGUAACGCGUCUCCCUCCUAAGGAGAAGACUGCGGAUUCGAGUCCCGUUCGGAACG, not above 0.5; in that of GUUCCGUUGACGAAAUGGUAACGUGUCUCCCUCCUAAGGAGAAGACUGCGGGUUCGAGUCCCGUACGGAACG, 0.599.
In the case of GUUCCGUUGACGUAAAGGUAACGCGUCUCCCUCCUAAGGAGAAGACUGCGGGUUCGAGUCCCGUACGAAACG it was 0.567; in that of GUUCCGUUGACGAAAUGGUAACGAGUCUCCCUCCUAAGGAGAAGACUGCGGGUUGGAGUCCUGUACGGAACG, not above 0.5; in that of GUUCCGUUGACGGAAUGGUAACGCGUUUCCCUCCUAAGGAGAAGAGUGCGGGUUCGAGUCCCGUACGGAACG, not above 0.5.
On to GUUCCGUUGACGUAAUGGUAACGCGUCUCCCUCCUAAGGAGAAGACUGCGGGUUCGAAUCCCGUACGGUACG, for which the yeast fitness amounted to 0.54.
For GUUCCGUUGACGUAAAGGUAACGCGUCUCCCUCCUAACGACAAGACUGCGGGUUCGAGUCCCGUGCGGAACG, the yeast fitness is not above 0.5.
In the case of GUUCCGUUGACGGAAUGGUAACGCGUCUCCCUCCUAAGGAGAUGACUGCGGGCUCGAGUCCCGUACGGAACG, the yeast fitness is not above 0.5.
For GUUCCGUUGACGUAAUGGUAACGCGUCUCCCUCCUAAGGAGAAGACUGCGGGUUCGAGUCCCGUACGUAACG, the yeast fitness stood at 0.75.
As for GUUCCGUUGACGUAAUGGUAACGCGUCUCCCUCCUAAGGAGAAGACUGCGGGUUCGAGUCCCGUACGAAACG, the yeast fitness worked out at 0.753.
For GUUCCGUUGACGUAAUGGUAACGCGUCUCCCUCCUAAGGAGAAGACUCCGGGUUCGAGUCCCGUACCGAACG, the yeast fitness amounted to 0.56.
For GUUCCGUUGACGUAAAGGUAACGCGUCUCCCUCCUAAGGAGAAGACUGCGGGUUCGAGUCCCAUACGGAACG, the yeast fitness was not above 0.5.
On to GUUCCGUUGACGUAAUGGUAACGCCUCUCCCUCCUAAGGAGAAGACUGGGGGUUCGAGUCCCGUACGGAACG, for which the yeast fitness was found to be 0.603.
Regarding GUUCCGUUGACGUAAAGGUAACGCGUCUCCAUCCUAAGGAGAAGACUGCGGCUUCGAGUCCCGUACGGAACG, the yeast fitness was not above 0.5.
GUUCCGUUGACGUAACGGUAACGCGUCUCCCUCCUGAGGAGAAGACUCCGGGUUCGAGUCCCGUACGGAACG: the yeast fitness was not above 0.5.
In the case of GUUCCGUUGACGUAAUGGUAACGCGUCUCCCUCCUAAGGAGAACACUGCGGGUUCGAGUCCCCUACGGAACG it was not above 0.5.
In the case of GUUCCGUUGACGUAAAGGUAACGAGUCUCCCUCCUAAGCAGAUGACUGCGGGUUCGAGUUCCGUACGGAACG it was not above 0.5; in that of GUUCCGUUGACGUAAUGGAAACGCGUCUCCCUCCUAAGGCGCAGACUGCGGGUUCGAGUCCCGUACGAACCG, not above 0.5; in that of GUUCCGUUGACGCAAUGGUAUCGCGUCUCCCUCCUAAGGAGAAGACUGCGGGUUCGAGUCCCGUACGGAACG, not above 0.5.
Turning to GUUCCGUUGACGUAAAGGUAACGCGUCUCCCUCCUAAAGAGAAGACUGCGGGUUCGAGUCCCGCACGGAACG, the yeast fitness is not above 0.5.
Regarding GUUCCGUUGACGUAAUGGUAACGCAUCUGCUUCCUAAGGAGAAGACUGCGGGUUCGAGUCCCGUACGGAACG, the yeast fitness is not above 0.5.
For the variant GUUCCGUUGACGUAAUGGAAACGCGUCUCCCUCCUAAGGCGCAGACUGCGGGUUCGAGUCCCGUACGGAACG, the yeast fitness is 0.541.
With GUUCCGUUGACGUAAUGGUAACGCGUCUCCCUCCUAAGGAGAACACUGCGGGUUCGAGUCCCGUCCAGAACG the figure was not above 0.5; with GUUCCGUUGACGACAUGGUAACGCGUCUCCCUCCUAAGGAGAUGACUGCGGGUUCGAGUGCCGUACGGAACG, not above 0.5.
In the case of GUUCCGUUGACGUAAUGGUAACGCGUCUCCCUCCUAAGGAGAAGACUGCAGGUUCGAGGCCAGUACGGAACG, the yeast fitness was not above 0.5.
In the case of GUUCCGUUGACGUAAUGGUAACGCGUCUCCCUCCUAAGGAGAAGACUGCGCGUUCGAUUCCCGUACGGAACG it was not above 0.5.
Consider GUUCCGUUGACGUAAUGGUAACGCGUCUCCCUCCUAAGGAGAAGACUGCGGAUUCGAGUCCCGUACGGUACG, for which the yeast fitness is not above 0.5.
For the variant GUUCCGUUGACGGAAUGGUAACGCGUUUCCCUCCUAAGGAGAAGAGUGCGGGUUCGAGUCCCGUACAGAACG, the yeast fitness was not above 0.5.
In the case of GUUCCGUUGACGUAAUGGAAACGCGUCUCCCUCCUAAGGAGGAGACUGCGGGUUCGAGUCCCGUCCGGAACG it was not above 0.5.
With GUUCCGUUGACGGAAUGGUAACGCGUCUCCCUCCUGAGGAGAAGACUGCGGGUUCGAGUCCCGUACGGAACG the figure was 0.52.
Turning to GUUCCGUUGACGUAAUGGAAACGCGUCUCCCUCCUAAGGAGAACACUGUGGGUUCGAGUCCCGUACCGAACG, the yeast fitness is not above 0.5.
Turning to GUUCCGUUGACGUAAUGGUAACGCGAUUACCUCCUAAGGAGAAGACUGCGGGUUCGAGUCCCGUGCGCAACG, the yeast fitness is 0.563.
Regarding GUUCCGUUGACGUAAUGGUAACGCGUCUCCCUCCUAAGGAAAAGACUGCGGGUUCGAGUGCCGUGCGGAACG, the yeast fitness amounted to 0.529.
In the case of GUUCCGUUGACGUAAUGGUAACGCGUCUCCCUCCUAAGGAGAAAACUGCGGGUCCGAGUCUCGUACAGAACG it was not above 0.5.
For GUUCCGUUGACGCAAUGGUAACGCGUCUCCCUCCUAAGGAGAAGACUGCGGGUUCGAGUCCCGUACGGAACG, the yeast fitness came to 0.658.
With GUUCCGUUGACGUAAUGGUAACGCGUCUCCCUCCUAAGGAGAAAACUGCGGGUCCGAGUCUCGUACGGCACG the figure was 0.638; with GUUCCGUUGACGUAAUGGUAACGCGUCUCCCUCCUAACGAGAAGACUGCGGGUUCGAGUCCCGUACGGAACG, 0.549; with GUUCCGUUGACGUAAUGGUAACGCGUCUCCCUCCUAAGCAGAAGACUGCGGGUUCGAGUCCUAUACGGAUCG, not above 0.5.
In the case of GUUCCGUUGACGUAAUGGUAACGCGUCUCCCUCCUAAGGACAAGACUGCGGGUUCGAGUCGCGUACGGAACG it was not above 0.5.
In the case of GUUCCGUUGACGUAAUGGAAACGCGUCUCCCUCCUAAGGAGAACACUGCGGGUGUGAGUCCCGUACGGAACG it was not above 0.5; in that of GUUCCGUUGACGUAAUGGAAACGCGUCUCCCUCCUAAGGACAAGACUGCGGGUUCGAGUCCCGUAUGGAACG, 0.617; in that of GUUCCGUUGACGUAAAGGUAACGCGUCUCCCUCCUAAGGAGAAGACUGCGGGUUCGUGUCCCGUACGGAACG, 0.558.
As for GUUCCGUUGACGAAAUGGUAACGUGUCUCCCUCCUAAGGAGAAGACUGCGGGUUCGAGUCCCGUCCGGAACG, the yeast fitness was not above 0.5.
With GUUCCGUUGACGUAAUGGUAACGCGUCUCCCUCCUAAGGAGAAGACUCCGGGUUCGAGUCCCGUACGGAACG the figure was 0.733.
In the case of GUUCCGUUGACGUAAUGGUAACGCGUCUCCCUCCUAAGGAGAAGACUGCGGAUUCGGGUCCCGUAUGGAACG it was not above 0.5.
In the case of GUUCCGUUGACGUAAAGGUAACGCGUCUCCAUCCUAAGGAGAAGACUGCGAGUUCGAGUCCCGUACGGAUCG it was not above 0.5.
For the variant GUUCCGUUGACGUAAUGGUAACGCGUCUCCCUCCUAAGGAGAAGACUGCGGGUUCGAGUCCCGUACCGAACG, the yeast fitness was found to be 0.819.
Take GUUCCGUUGACGUAAUGGUAACGCGUCUCCCUCCUAAGGAGAAGACUGCGGGUUCGAGUCCCGUACAGAACG: the yeast fitness is 0.75.
In the case of GUUCCGUUGACGUAAUGGUAACGCAUCUCCCUCCUAAGGACAAGACUGCGGGUGCGAGUCUCGUACGGAACG, the yeast fitness stood at 0.551.
Consider GUUCCGUUGACGCAAUGGUAACGCGUCUCCCUCCUAAGGCGAAGACUGCGGGUUCGAGUCCCGUACGGAACG, for which the yeast fitness was not above 0.5.
As for GUUCCGUUGACGUAAUGGAAACGCGUCUCCCUCCUAAGGCGAAGACUGCGGGUUCGAGUCCCGUACGGAACG, the yeast fitness was not above 0.5.
As for GUUCCGUUGACGUAAUGGUAACGCGUCUCCCUCCUAAGGAGAAGACUGCGAGUUGGAGUCCCGUACUCAACG, the yeast fitness is not above 0.5.
With GUUCCGUUGACGUAAUGGUAACGCGUCUCCCUCCUAAGUAGAAGACUGCGGGUUCGCGUCCCGUACGGAUCG the figure was not above 0.5; with GUUCCGUUGACGUAAUGGUAACGCGUCUCCCUCCUAAGGAGAAGACUGCGGGUUCAAGUCCCGUACGGAACG, 0.754; with GUUCCGUUGACGUAAAGGUAACGCGUCUCCCUCCUAAGGAGAAGACUGCGGGUUCGAGUCCCGAACGGAACG, 0.544.
In the case of GUUCCGUUGACGUAAUGGUAACGCGUCUCCCUCCUAAGCAGAAGACUGCGGGUUCGAGUCCCGUACGGAACG it was 0.763; in that of GUUCCGUUGACGCAAUGCUUACGCGUCUCACUCCUAAGGAGAAGACUGCGGGUUCGAGUCCCGUACGGAACG, not above 0.5; in that of GUUCCGUUGACGAAAUGGUAACGAGUCUCCCUCCUAAGGAGAAGACUGCGGGUACGAGUCCCGUACGGAACG, not above 0.5.
Consider GUUCCGUUGACGUAAUGGUAACGCAUCUCCCUCCUAAGGACAAGACUGCGGGUUCGGGUCCCGUACGGAACG, for which the yeast fitness is not above 0.5.
With GUUCCGUUGACGUAAUGGUAACGCGUCUCCCUCCUAACGAGAAGAAUGCGGGUUCGAGUCCGGUAUGGAACG the figure was not above 0.5; with GUUCCGUUGACGUAAUGGUAACGCGUCUCCCUCCUAACGAGAAGACUGCGGGUUCGGGUCCCGUACGGAACG, not above 0.5.
As to GUUCCGUUGACGAAAUGGUAACGUGUCUCCCUCCUAAGGAGAAGACUGCGGGUUCGAGUCCCGUACGGACCG, the yeast fitness was not above 0.5.

(Values after the RNAGym collection of RNA variant scans (doi:10.1126/science.aae0568).)
